Results: ChEMBL document CHEMBL1139414, “Conformationally constrained analogues of diacylglycerol. 29. Cells sort diacylglycerol-lactone chemical zip codes to produce diverse and selective biological activities” (J Med Chem, 2008)

biological target: Protein kinase C alpha type (Mus musculus, UniProt P20444); experiment: Displacement of [3H]PDBu form mouse PKCalpha by scintillation counting
How it was run: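 Partially purified mouse PKCα; competition with [³H]PDBU. ID50 obtained by fitting a sigmoidal competition curve and converted to Ki = ID50/(1+L/Kd). Pure compounds tested at 6–7 concentrations; crude library compounds at a single 1 μM concentration. Triplicates per concentration, at least three experiments; mean ± SEM.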

Ki | Compound
103 nM | COc1ccc(C(=O)OCC2(CO)C/C(=C\c3ccc([N+](=O)[O-])cc3)C(=O)O2)cc1 (racemic; form 2)
22.8 nM | CCCCC(CC)C(=O)OCC1(CO)C/C(=C/c2ccccc2C(F)(F)F)C(=O)O1 (racemic)
33.3 nM | CC(CC(=O)OCC1(CO)C/C(=C/c2ccccc2C(F)(F)F)C(=O)O1)CC(C)(C)C (racemic)
171 nM | Cc1ccccc1C(=O)OCC1(CO)C/C(=C/c2ccc([N+](=O)[O-])cc2)C(=O)O1 (racemic)
81.8 nM | O=C1OC(CO)(COC(=O)C(c2ccccc2)c2ccccc2)C/C1=C/c1ccc(F)cc1 (racemic)
13.1 nM | CCCC(CCC)C(=O)OCC1(CO)C/C(=C/c2ccc(Cl)cc2)C(=O)O1 (racemic)
135 nM | Cc1ccccc1C(=O)OCC1(CO)C/C(=C/c2ccccc2)C(=O)O1 (racemic)
16.6 nM | CCCC(CCC)C(=O)OCC1(CO)C/C(=C\c2ccc(C(F)(F)F)cc2)C(=O)O1 (racemic; form 2)
31.9 nM | CCC(C(=O)OCC1(CO)C/C(=C/c2ccc(F)c(Cl)c2)C(=O)O1)c1ccccc1 (racemic)
58.9 nM | O=C1OC(CO)(COC(=O)C(c2ccccc2)c2ccccc2)C/C1=C/c1ccc(Br)cc1 (racemic)
88.4 nM | CC(C)(C)C(=O)OCC1(CO)C/C(=C/c2ccc(F)cc2)C(=O)O1 (racemic)
119 nM | CC(C)C(=O)OCC1(CO)C/C(=C/c2ccc(F)c(Cl)c2)C(=O)O1 (stereo not given)
15.2 nM | CCCCCC/C=C1/CC(CO)(COC(=O)C(CC)CCCC)OC1=O (racemic)
515 nM | CN(C)c1ccc(/C=C2/CC(CO)(COC(=O)c3ccc(C(F)(F)F)cc3)OC2=O)cc1 (racemic)
213 nM | CN(C)c1ccc(/C=C2\CC(CO)(COC(=O)c3ccc([N+](=O)[O-])cc3)OC2=O)cc1 (racemic; form 1)
36.7 nM | CC(C)(C)C(=O)OCC1(CO)C/C(=C/c2ccc(Cl)c(F)c2)C(=O)O1 (racemic)
212 nM | Cc1ccc(C(=O)OCC2(CO)C/C(=C/c3ccc([N+](=O)[O-])cc3)C(=O)O2)cc1 (racemic)
17.1 nM | CCCC(CCC)C(=O)OCC1(CO)C/C(=C\c2ccc(F)cc2)C(=O)O1 (racemic; form 2)
49.5 nM | CCCCCC/C=C1/CC(CO)(COC(=O)c2ccccc2C)OC1=O (racemic)
59 nM | CCC(C(=O)OCC1(CO)C/C(=C/c2ccccc2C(F)(F)F)C(=O)O1)c1ccccc1 (racemic)

Ki | Compound
69.4 nM | Cc1cc(C)c(C(=O)OCC2(CO)C/C(=C/C3CCCCC3)C(=O)O2)c(C)c1 (racemic)
18.3 nM | CCC(C(=O)OCC1(CO)C/C(=C\c2ccc(-c3ccc(C(F)(F)F)cc3)cc2)C(=O)O1)c1ccccc1 (racemic; form 2)
40.6 nM | CCCC(CCC)C(=O)OCC1(CO)C/C(=C/c2ccc(-c3ccc(C(F)(F)F)cc3)cc2)C(=O)O1 (racemic)
552 nM | COc1ccc(/C=C2/CC(CO)(COC(=O)c3ccc([N+](=O)[O-])cc3)OC2=O)cc1 (racemic)
72.4 nM | O=C1OC(CO)(COC(=O)c2ccc(C(F)(F)F)cc2)C/C1=C/c1ccc(C(F)(F)F)cc1 (racemic)
73.4 nM | O=C1OC(CO)(COC(=O)C(c2ccccc2)c2ccccc2)C/C1=C/c1ccc(Cl)cc1 (racemic)
3.38 nM | CCCC(CCC)C(=O)OCC1(CO)C/C(=C\c2ccc(Cl)c(F)c2)C(=O)O1 (racemic; form 1)
37.9 nM | O=C1OC(CO)(COC(=O)C(c2ccccc2)c2ccccc2)C/C1=C/c1ccc(F)c(Br)c1 (racemic)
7.9 nM | CC(C)(C)C(=O)OCC1(CO)C/C(=C\c2ccc(Cl)c(F)c2)C(=O)O1 (racemic; form 1)
134 nM | CCCCC(/C=C1/CC(CO)(COC(=O)c2ccc(N(C)C)cc2)OC1=O)CC (racemic; form 2)
12.4 nM | CCCCC(CC)C(=O)OCC1(CO)C/C(=C\c2ccc(Cl)c(F)c2)C(=O)O1 (racemic; form 1)
87.6 nM | CC(C)C(=O)OCC1(CO)C/C(=C/c2ccc(Cl)c(F)c2)C(=O)O1 (racemic)
305 nM | CN(C)c1ccc(C(=O)OCC2(CO)C/C(=C/C3CCCCC3)C(=O)O2)cc1 (racemic)
261 nM | COc1ccc(C(=O)OCC2(CO)C/C(=C/C3CCCCC3)C(=O)O2)cc1 (racemic)
359 nM | COc1ccc(/C=C2\CC(CO)(COC(=O)c3ccc(N(C)C)cc3)OC2=O)cc1 (racemic; form 2)
60.2 nM | Cc1cc(C)c(C(=O)OCC2(CO)C/C(=C/c3ccccc3)C(=O)O2)c(C)c1 (racemic)
60.6 nM | CC(C)C(=O)OCC1(CO)C/C(=C/c2ccc(F)c(Br)c2)C(=O)O1 (racemic)
18.4 nM | CC(CC(=O)OCC1(CO)C/C(=C/c2ccc(C(F)(F)F)cc2)C(=O)O1)CC(C)(C)C (racemic)
73.5 nM | CCCCC(CC)C(=O)OCC1(CO)C/C(=C/c2ccc([N+](=O)[O-])cc2)C(=O)O1 (racemic)
187 nM | CCCCC(/C=C1/CC(CO)(COC(=O)c2ccc(C(F)(F)F)cc2)OC1=O)CC (racemic)

Ki | Compound
156 nM | COc1ccc(/C=C2/CC(CO)(COC(=O)C3CCCCC3)OC2=O)cc1 (racemic)
61.9 nM | O=C1OC(CO)(COC(=O)C(c2ccccc2)c2ccccc2)C/C1=C/c1cccc(C(F)(F)F)c1 (racemic)
426 nM | O=C1OC(CO)(COC(=O)c2ccc([N+](=O)[O-])cc2)C/C1=C/C1CCCCC1 (racemic)
133 nM | O=C1OC(CO)(COC(=O)C(c2ccccc2)c2ccccc2)C/C1=C/c1ccccc1C(F)(F)F (racemic)
108 nM | CCC(C(=O)OCC1(CO)C/C(=C\c2ccc(-c3ccc(C(F)(F)F)cc3)cc2)C(=O)O1)c1ccccc1 (racemic; form 1)
26.4 nM | CC(C)(C)CC(=O)OCC1(CO)C/C(=C/c2ccc(F)c(Cl)c2)C(=O)O1 (racemic)
88.2 nM | CC(C)C(=O)OCC1(CO)C/C(=C/c2ccc(Cl)cc2)C(=O)O1 (racemic)
197 nM | COc1ccc(/C=C2\CC(CO)(COC(=O)c3c(C(C)C)cc(C(C)C)cc3C(C)C)OC2=O)cc1 (racemic; form 2)
19.3 nM | CC(C)(C)C(=O)OCC1(CO)C/C(=C/c2ccc(F)c(Br)c2)C(=O)O1 (racemic)
173 nM | COc1ccc(/C=C2/CC(CO)(COC(=O)c3ccccc3C)OC2=O)cc1 (racemic)
50.2 nM | CC(C)(C)CC(=O)OCC1(CO)C/C(=C/c2ccc(Br)cc2)C(=O)O1 (racemic)
1080 nM | CN(C)c1ccc(C(=O)OCC2(CO)C/C(=C/c3ccc([N+](=O)[O-])cc3)C(=O)O2)cc1 (racemic)
27.2 nM | CC(C)(C)C(=O)OCC1(CO)C/C(=C/c2ccc(-c3ccc(C(F)(F)F)cc3)cc2)C(=O)O1 (racemic)
310 nM | CC(C)C(=O)OCC1(CO)C/C(=C/c2ccccc2C(F)(F)F)C(=O)O1 (racemic; form 1)
37 nM | CC(C)(C)CC(=O)OCC1(CO)C/C(=C/c2ccc(-c3ccc(C(F)(F)F)cc3)cc2)C(=O)O1 (racemic)
30.2 nM | CCCCC(CC)C(=O)OCC1(CO)C/C(=C/C2CCCCC2)C(=O)O1 (racemic)
362 nM | CN(C)c1ccc(C(=O)OCC2(CO)C/C(=C\c3ccc([N+](=O)[O-])cc3)C(=O)O2)cc1 (racemic; form 2)
41.4 nM | CC(C)(C)CC(=O)OCC1(CO)C/C(=C/c2ccccc2C(F)(F)F)C(=O)O1 (racemic)
138 nM | Cc1ccc(C(=O)OCC2(CO)C/C(=C/c3ccccc3)C(=O)O2)cc1 (racemic)

Compound | Ki
CCCCCC/C=C1/CC(CO)(COC(=O)c2ccc(C)cc2)OC1=O (racemic) | 60.2 nM
